According to ChEMBL document CHEMBL1154778, “Synthesis and biological evaluation of C-5 methyl substituted 4-arylthio and 4-aryloxy-3-Iodopyridin-2(1H)-one type anti-HIV agents” (J Med Chem, 2009):

Experiments:
[1] = test system: Human immunodeficiency virus 1; assay: Antiviral activity against HIV-1 LAI harboring wild type reverse transcriptase infected in human MT4 cells after 5 days by MTT assay; assay type: functional, organism-based; settings: Human immunodeficiency virus 1, LAI, MT4, 120 h
In short: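 MT4 cells were kept in RPMI 1640 with 10% fetal calf serum and antibiotics at 37 °C, 5% CO2. A range of compound concentrations was incubated with HIV-1 LAI at 200 CCID50/well and 30000 MT4 cells/well for 5 days at 37 °C. Cell viability was read by MTT, and IC50 was the concentration giving 50% infection versus the drug-free control.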

[2] = Selectivity index, ratio of CC50 for human MT4 cells to IC50 for HIV-1 LAI harboring wild type reverse transcriptase infected in human MT4 cells; assay type: functional
In short: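 Cytotoxicity was measured in mock-infected MT4 cultures (30000 cells/well) given the same compound concentration range, run in parallel with the infected cultures for 5 days at 37 °C, 5% CO2, with MTT viability. CC50 was the concentration reducing viability by 50% versus the drug-free control. SI was CC50 divided by IC50 against HIV-1 LAI.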

[3] = test system: Human immunodeficiency virus 1; assay: Antiviral activity against HIV1 HXB2 harboring Y181C mutant reverse transcriptase infected in human MT4 cells after 5 days by MTT assay; assay type: functional, organism-based; settings: Human immunodeficiency virus 1, HXB2, MT4, 120 h
In short: (§1)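 Mutant viruses were made by recombining the mutant PR-RT sequence into a PR-RT-deleted HIV-1 HXB2 proviral clone. MT4 cells were grown in RPMI 1640 with 10% FCS and antibiotics. Virus at 200 CCID50/well and 30000 cells/well were incubated with varied compound concentrations for 5 days at 37 °C, 5% CO2. MTT viability gave IC50, the concentration giving 50% infection versus the drug-free control.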

[4] = test system: Human immunodeficiency virus 1; assay: Antiviral activity against HIV1 HXB2 harboring K103N mutant reverse transcriptase infected in human MT4 cells after 5 days by MTT assay; assay type: functional, organism-based; settings: Human immunodeficiency virus 1, HXB2, MT4, 120 h; in short: as §1
[5] = test system: Human immunodeficiency virus 1; assay: Antiviral activity against HIV1 HXB2 harboring Y188L mutant reverse transcriptase infected in human MT4 cells after 5 days by MTT assay; assay type: functional, organism-based; settings: Human immunodeficiency virus 1, HXB2, MT4, 120 h; in short: as §1

Row | Compound | IC50 [1] [nM] | Ratio CC50/IC50 [2] | IC50 [3] [nM] | IC50 [4] [nM] | IC50 [5] [nM]
1 | Cc1cc(C)cc(Oc2c(Cn3cncc3C)c(C)[nH]c(=O)c2I)c1 | 5.01 | >19952 | 31.6 | 10 | 125
2 | Cc1cc(C)cc(Oc2c(CN3CCN(C(=O)c4ccco4)CC3)c(C)[nH]c(=O)c2I)c1 | 10 | 1585 | 125 | 25.1 | 158
3 | Cc1cc(C)cc(Oc2c(Cn3cc(Br)cn3)c(C)[nH]c(=O)c2I)c1 | 7.94 | >12589 | 31.6 | 7.94 | 100
4 | Cc1cc(C)cc(Sc2c(Cn3cnc(C)c3/C=N/O)c(C)[nH]c(=O)c2I)c1 | 6.3 | >15849 | 1260 | 158 | 3160
5 | Cc1cc(C)cc(Sc2c(CSCc3cccs3)c(C)[nH]c(=O)c2I)c1 | 10 | >10000 | 39.8 | 10 | 794
6 | Cc1cc(C)cc(Oc2c(CN3CCOC(CC#N)C3)c(C)[nH]c(=O)c2I)c1 (configuration not stated) | 6.3 | >15849 | 31.6 | 6.3 | 100
7 | Cc1cc(C)cc(Sc2c(CSc3nccs3)c(C)[nH]c(=O)c2I)c1 | 5.01 | 15849 | 199 | 7.94 | 3160
8 | Cc1cc(C)cc(Sc2c(Cn3cncn3)c(C)[nH]c(=O)c2I)c1 | 1 | >25119 | 7.94 | 1 | 125
9 | CC(=O)c1c(C)cn(Cc2c(C)[nH]c(=O)c(I)c2Sc2cc(C)cc(C)c2)c1C | 10 | 5012 | 63 | 50.1 | 199
10 | Cc1cc(C)cc(Oc2c(CN3CC=CC3)c(C)[nH]c(=O)c2I)c1 | 3.98 | 15848 | 50.1 | 7.94 | 125
11 | Cc1cc(C)cc(Sc2c(CN)c(C)[nH]c(=O)c2I)c1 | 19.9 | – | 794 | 158 | > 10000
12 | COCCC1CN(Cc2c(C)[nH]c(=O)c(I)c2Sc2cc(C)cc(C)c2)CCO1 (configuration not stated) | 3.98 | 12589 | 63 | 5.01 | 398
13 | COC1CCCN(Cc2c(C)[nH]c(=O)c(I)c2Sc2cc(C)cc(C)c2)C1 (configuration not stated) | 5.01 | >19953 | 25.1 | 3.16 | 125
14 | Cc1cc(C)cc(Oc2c(CSCC3CCCO3)c(C)[nH]c(=O)c2I)c1 (configuration not stated) | 7.94 | >12589 | 63 | 25.6 | 158
15 | COCCOCc1c(C)[nH]c(=O)c(I)c1Oc1cc(C)cc(C)c1 | 1.58 | >63096 | 10 | 50.1 | 158
16 | Cc1cc(C)cc(Oc2c(Cn3cncn3)c(C)[nH]c(=O)c2I)c1 | 1.99 | >50118 | 10 | 3.98 | 100
17 | Cc1cc(C)cc(Oc2c(Cn3ccnn3)c(C)[nH]c(=O)c2I)c1 | 2.51 | >39810 | 31.6 | 7.94 | 79.4
18 | Cc1cc(C)cc(Sc2c(Cn3cc(Br)cn3)c(C)[nH]c(=O)c2I)c1 | 10 | >10000 | 39.8 | 5.01 | 316
19 | Cc1cc(C)cc(Sc2c(CN3CCOC(CCO)C3)c(C)[nH]c(=O)c2I)c1 (configuration not stated) | 1.58 | 31623 | 31.6 | 1.58 | 199
20 | Cc1cc(C)cc(Sc2c(Cn3cccc3)c(C)[nH]c(=O)c2I)c1 | 2.51 | 19953 | 31.6 | 1 | 158
21 | Cc1cc(C)cc(Oc2c(COCC3CCCO3)c(C)[nH]c(=O)c2I)c1 (configuration not stated) | 7.94 | >12589 | 39.8 | 31.6 | 501
22 | Cc1cc(C)cc(Sc2c(Cn3cccc3C#N)c(C)[nH]c(=O)c2I)c1 | 1 | >31623 | – | – | –
23 | Cc1cc(C)cc(Sc2c(Cn3cnc(C)c3C#N)c(C)[nH]c(=O)c2I)c1 | 1.25 | >79433 | 31.6 | 1.25 | 100
24 | Cc1cc(C)cc(Oc2c(CN(C)Cc3ccco3)c(C)[nH]c(=O)c2I)c1 | 5.01 | 12589 | 39.8 | 31.6 | 251

Row | Compound | IC50 [1] [nM] | Ratio CC50/IC50 [2] | IC50 [3] [nM] | IC50 [4] [nM] | IC50 [5] [nM]
25 | CCOCc1c(C)[nH]c(=O)c(I)c1Oc1cc(C)cc(C)c1 | 0.63 | >158489 | 6.3 | 6.3 | 125
26 | Cc1cc(C)cc(Sc2c(Cc3ccc[nH]3)c(C)[nH]c(=O)c2I)c1 | 3.98 | >25119 | 10 | 0.5 | 50.1
27 | Cc1cc(C)cc(Oc2c(Cn3ccnc3Br)c(C)[nH]c(=O)c2I)c1 | 7.9 | >3981 | – | – | –
28 | CCOC(=O)CSCc1c(C)[nH]c(=O)c(I)c1Oc1cc(C)cc(C)c1 | 10 | >10000 | – | – | –
29 | Cc1cc(C)cc(Oc2c(CN3CCSCC3)c(C)[nH]c(=O)c2I)c1 | 6.3 | >15849 | 39.8 | 7.94 | 125
30 | Cc1cc(C)cc(Sc2c(Cn3ccnc3C#N)c(C)[nH]c(=O)c2I)c1 | 1 | >31623 | – | – | –
31 | Cc1cc(C)cc(Sc2c(Cn3ncnc3C)c(C)[nH]c(=O)c2I)c1 | 1.99 | >12589 | 31.6 | 15.8 | 316
32 | Cc1cc(C)cc(Sc2c(CSCCc3cnccn3)c(C)[nH]c(=O)c2I)c1 | 1.99 | >39811 | 31.6 | 5.01 | 199
33 | Cc1cc(C)cc(Oc2c(CN3CCSC3)c(C)[nH]c(=O)c2I)c1 | 6.3 | >15848 | 39.8 | 15.8 | 251
34 | Cc1cc(C)cc(Oc2c(CN3CCCC(C#N)C3)c(C)[nH]c(=O)c2I)c1 (configuration not stated) | 3.98 | 19953 | 31.6 | 6.3 | 199
35 | CCSCc1c(C)[nH]c(=O)c(I)c1Sc1cc(C)cc(C)c1 | 3.16 | >15849 | 31.6 | 5.01 | 630
36 | Cc1cc(C)cc(Sc2c(Cn3cnc(-c4ccccc4)n3)c(C)[nH]c(=O)c2I)c1 | 6.3 | >15849 | 10 | 7.94 | 39.8
37 | Cc1cc(C)cc(Oc2c(CSC3CCCC3)c(C)[nH]c(=O)c2I)c1 | 10 | >10000 | 100 | 31.6 | 630
38 | Cc1cc(C)cc(Oc2c(COCc3ccsc3)c(C)[nH]c(=O)c2I)c1 | 5 | >19953 | 25.1 | 25.1 | 100
39 | COCC1CCN(Cc2c(C)[nH]c(=O)c(I)c2Sc2cc(C)cc(C)c2)CC1 | 5.01 | 7943 | 630 | 19.9 | 3160
40 | CNC(=O)CSCc1c(C)[nH]c(=O)c(I)c1Oc1cc(C)cc(C)c1 | 1.58 | >60096 | 19.9 | 3.98 | 158
41 | Cc1cc(C)cc(Oc2c(COCc3ccccc3)c(C)[nH]c(=O)c2I)c1 | 7.94 | >12589 | 31.6 | 31.6 | 125
42 | Cc1cc(C)cc(Oc2c(COCc3cccs3)c(C)[nH]c(=O)c2I)c1 | 6.3 | >15849 | 31.6 | 6.3 | 50.1
43 | Cc1cc(C)cc(Oc2c(CNC(=O)c3cc4ccccc4o3)c(C)[nH]c(=O)c2I)c1 | 6.3 | >15849 | 31.6 | 199 | 158
44 | Cc1cc(C)cc(Sc2c(CN3CCN(C(=O)c4ccco4)CC3)c(C)[nH]c(=O)c2I)c1 | 10 | 398 | – | – | –
45 | Cc1cc(C)cc(Sc2c(CN3CCOC(CN(C)C)C3)c(C)[nH]c(=O)c2I)c1 (configuration not stated) | 5.01 | >5012 | 158 | – | 1000
46 | Cc1cc(C)cc(Oc2c(Cn3ncc4ccccc43)c(C)[nH]c(=O)c2I)c1 | 7.9 | >3981 | – | – | –
47 | Cc1cc(C)cc(Oc2c(CN3CCCC(C(N)=O)C3)c(C)[nH]c(=O)c2I)c1 (configuration not stated) | 10 | >10000 | – | – | –
